For one experiment, the target named is Adrenergic receptor beta (Rattus norvegicus, UniProt P18090+P10608+P26255). Kind of experiment: The compound was evaluated for the inhibition of [125I]cyanopindolol binding to beta adrenergic receptor in rat reticulocyte membrane. It counts as cell membranes.
Experiment [1] is filed under the species Rattus norvegicus. Nature of the experiment: The compound was evaluated for its ability to stimulate adenylate cyclase activity. It counts as functional. Put shortly: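 Rat reticulocyte membranes (0.01–0.05 mg protein) incubated 10 min at 32 °C in 50 mM Tris-HCl pH 7.4 with 1.6 mM ATP, 5 mM MgCl2, 1 mM EGTA, 10 mM theophylline, 0.01% BSA, creatine phosphokinase/phosphocreatine, 0.5 mM GTP and varying ligand concentrations. Stopped by boiling with EDTA buffer; cAMP measured by competitive protein binding. Basal and GTP activity subtracted; EC50 from dose-effect analysis.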

The species entered for experiment [2] is Rattus norvegicus. Kind of experiment: The compound was evaluated for the intrinsic activity compared to (-)-isoproterenol. It is filed as functional.

These results are taken from ChEMBL document CHEMBL1123828, “Carbostyril derivatives having potent beta-adrenergic agonist properties” (J Med Chem, 1987).

Each structure is given as a SMILES string.

As for `CC(C)(Cc1ccc(I)cc1)NCC(O)c1ccc(O)c2nc(O)ccc12` (centres undefined), the 50% inhibitory concentration (IC50) (commonly the point on the concentration scale where inhibition reaches its midpoint) on Adrenergic receptor beta is 7.6 nM. Further, in the experiment filed under Rattus norvegicus [1], the EC50 (commonly the concentration giving half of the maximal effect) is 5.6 nM. Also, the IA in the experiment listed under Rattus norvegicus [2] is listed as 1.3.

The compound `CC(C)(Cc1ccc(NC(=O)CBr)cc1)NCC(O)c1ccc(O)c2nc(O)ccc12` (centres undefined) returned an IC50 at Adrenergic receptor beta of 5.3 nM. In the experiment listed under Rattus norvegicus [1], this compound had an EC50 of 8.5 nM. In addition, the IA in the experiment filed under Rattus norvegicus [2] is given as 1.2.

For the compound `CC(C)(Cc1ccc(N)cc1)NCC(O)c1ccc(O)c2nc(O)ccc12` (centres undefined), at Adrenergic receptor beta, the IC50 is recorded as 22 nM. For the same compound, the midpoint of the response in the experiment filed under Rattus norvegicus [1], the EC50, lay at 14.2 nM. The same compound displayed an IA in the experiment listed under Rattus norvegicus [2] of 1.

In the experiment listed under Rattus norvegicus [1], `CC(C)NCC(O)c1ccc(O)c(O)c1` (single isomer, unassigned; (-)) [ISOPROTERENOL] had an EC50 of 226 nM. In addition, in the experiment listed under Rattus norvegicus [2], the IA was 1.

Consider `CC(C)(Cc1ccccc1)NCC(O)c1ccc(O)c2nc(O)ccc12` (centres undefined), for which, at Adrenergic receptor beta, the IC50 came out at 3.1 nM. The compound also registered an EC50 in the experiment filed under Rattus norvegicus [1] of 6.9 nM. For the same compound, the IA in the experiment filed under Rattus norvegicus [2] is listed as 1.
